# Diaph act CS: activates diaphorase or chemically reduces, flagging diaphorase assay artifacts. AID 1229. activation factor at 20 µM. 0.005% of 190,000 active. Diaphorase/resazurin coupled assay, resorufin fluorescence, 16 min; hits give high values; 1 = vehicle wells, 0 = NADH-free wells;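 active means diaphorase activity raised at least twofold by the compound at 20 µM; inactive means activation factor below 2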
#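 Material: Purified diaphorase enzyme from Clostridium kluyveri | Buffer or medium: 50 mM HEPES pH 7.4 with 4.542 mM MgCl2, 0.005% Tween 20 | Times: 16 min enzyme reaction, ambient temperature | Signal: Red resorufin fluorescence at 544/590 nm excitation/emission | Measure: Increased resorufin signal from activators or reducing compounds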
# PfG6PD inh: PfG6PD (Plasmodium falciparum) enzyme inhibition; inhibition, % at 20 µM; 0.78% of 350,000 active; PfGluPho enzyme, NADPH resazurin-diaphorase fluorescence;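 active means inhibition reaching at least a set limit at 20 µM in the primary screen, cut at about 59% in these data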
# G6PDH CS: L. mesenteroides G6PDH inhibition counter-screen. Purified L. mesenteroides G6PDH, diaphorase/resazurin coupled fluorescence, 45 min. inhibition, % at 5 µM. 0.12% of 200,000 active. AID 1020
# L major viab: inhibitors of Leishmania major promastigote growth; Leishmania major promastigotes, resazurin fluorescence viability; inhibition, % at 10 µM; 9% of 200,000 active;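 further: promastigotes grown with compound for 44 hours at 28 °C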
# Diaphorase inh: inhibits diaphorase or chemically oxidizes, flagging diaphorase assay artifacts; diaphorase resazurin-to-resorufin fluorescence, NADH, 16 min; bacterial (C. kluyveri) enzyme, not human; inhibition, % at 20 µM; 0.69% of 190,000 active;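 active means primary screen inhibition at 20 µM above a set limit, cut at about 50% in these data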
#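 Test system: bacterial diaphorase enzyme (C. kluyveri); Quantity: 0.14 U/mL diaphorase, enzyme working solution; Times: reaction incubation of 16 min at room temperature; Measured by: fluorescence of resorufin formed from resazurin, Ex 544/Em 590 nm; Benchmarks: positive control minus NADH, DMSO neutral control.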
# DTT redox prof: compounds producing H2O2 with reducing agent – biochemical, NIH compound library profiling, artefact control for MLSCN library redox annotation, primary screen | DTT-dependent redox cycling H2O2, phenol red/HRP absorbance; 100% = 100 µM peroxide control, 0% = buffer | activation, % at 10 µM | 0.03% of 200,000 active | AID 878;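 active means activation of at least 50% relative to the plate's high and low controls in the primary single-dose screen; inactive means activation below 50%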;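 further: compound incubated with DTT at 0.8 mM final as the reducing agent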
# Numbers stand for hits; i = inactive; nt = no result given. This excerpt belongs to a sample that is enriched for hits. Unless noted, no stated cut-off is given here; in the data, active means inhibition above about 50%; inactive means the rest.
SMILES,Diaph act CS,PfG6PD inh,G6PDH CS,L major viab,Diaphorase inh,DTT redox prof
O=C(CSc1nnc(-c2ccc(S(=O)(=O)N3CCCC3)cc2)o1)NCc1ccco1,i,i,i,88,i,i
CCn1c(C)cc(C(=O)COC(=O)CNC(=O)c2ccco2)c1C,nt,i,nt,nt,nt,nt
O=C(Nc1ccc(-c2noc(CCc3ccccc3)n2)cc1)c1cccnc1,i,i,i,50,i,i
Cc1cc(C(=O)N=Nc2c(O)n(C(C)C)c3ccccc23)n[nH]1,i,i,i,i,54.0,i
CCOC(=O)N1CCN(S(=O)(=O)N2CCCC(C(=O)NCCc3ccc(C)cc3)C2)CC1 (centres undefined),nt,i,nt,nt,nt,nt
CCCC(=O)Nc1ccc(Cl)c(NC(=S)NC(=O)C(C)C)c1,i,i,i,100,i,i
O=C(Nc1ccccc1)c1sc2cc(C(F)(F)F)cnc2c1-c1cccs1,i,i,i,59,i,i
Cc1[nH]c2ccccc2c1C(C#N)(C#N)C1C(=O)c2ccccc2C1=O,nt,122,nt,nt,nt,nt
COc1ccc2oc(=O)c(-c3nc4ccccc4o3)cc2c1,i,i,i,98,i,i
CCOC(=O)c1c(NC(=O)c2c(C(=O)O)cccc2[N+](=O)[O-])sc(C)c1C,i,i,i,i,i,i
CN(Cc1cn(-c2ccccc2)nc1-c1ccc2c(c1)OCO2)Cc1nccn1C,i,i,i,i,i,i
S=C(Nc1ccc(Cc2ccncc2)cc1)Nc1cccc(Cl)c1,i,i,i,i,i,i
Cc1nnc(SCc2nc3ccccc3s2)n1-c1ccccc1,i,i,i,i,i,i
CCOC(=O)N1CCN(C(=S)Nc2ccc3nc(N4CCN(CC)CC4)cc(C)c3c2)CC1,i,i,i,72,i,i
CCc1ccc(N(C(=O)CCC(=O)Nc2cc(C)on2)C(C(=O)NC(C)(C)C)c2ccc(OC)cc2)cc1 (centres undefined),nt,i,nt,nt,nt,nt
CC1CCN(CCC(=O)N/N=C/c2ccc([N+](=O)[O-])cc2)CC1,i,i,i,81,i,i
Cc1cc(NC(c2cccnc2)c2ccc3cccnc3c2O)no1 (centres undefined),i,i,i,99,i,i
Cc1c(NC(=S)SCc2ccccc2)c(=O)n(-c2ccccc2)n1C,i,i,i,i,i,i
COc1cc(C(C)=O)ccc1OCCN1CCC(Cc2ccccc2)CC1,i,i,i,90,i,i
Cc1ccc(NC(=O)C2CC(=O)N/C(=N/N=C/c3ccco3)S2)cc1C (centres undefined),i,i,i,i,i,i
CCOc1ccc(S(=O)(=O)NCc2ccc(Cl)cc2)c2cccnc12,i,i,i,99,i,i
O=c1c2c([N+](=O)[O-])cc([N+](=O)[O-])cc2sn1Cc1ccccc1,nt,124,nt,nt,nt,nt
Cc1ccc(C)c(SCC(=O)NC(=O)NCc2ccccc2)c1,i,i,i,i,i,i
Cc1cc(C)cc(SCc2noc(C(=O)NCCC(C)C)c2C(=O)NCCC(C)C)c1,nt,i,nt,nt,nt,nt
CC1CC(C)CN(C(=O)CN2C(=O)NC(c3ccccc3)(c3ccccc3)C2=O)C1 (centres undefined),nt,i,nt,nt,nt,nt
SMILES,Diaph act CS,PfG6PD inh,G6PDH CS,L major viab,Diaphorase inh,DTT redox prof
COc1ccc(C)cc1NC(=O)Cc1csc(NC(=O)Nc2ccccc2OC)n1,nt,i,nt,nt,nt,nt
O=C(NC1CCCC1)c1ccc([N+](=O)[O-])s1,i,i,i,98,i,i
CCSCc1nnc(SCC(=O)c2ccc(OC)cc2)n1C,i,i,i,i,i,i
CCc1ccc([C@@H]2CC=C(C(=O)O)CN2S(=O)(=O)c2ccc(C)cc2)cc1,nt,i,nt,nt,nt,nt
Cc1ccc(C(=S)N2CCN(Cc3ccccc3)CC2)cc1,i,i,i,i,i,i
COc1ccc(/C=C/CN2CCCC(CCC(=O)NCc3ccc(F)c(F)c3)C2)cc1 (centres undefined),i,i,i,81,i,i
O=C(Nc1ccc(Oc2ccc(NC(=O)Nc3ccccc3Cl)cc2)cc1)Nc1ccccc1Cl,nt,i,nt,nt,nt,nt
COc1cc(CNCCO)cc(Br)c1OCc1ccccc1,i,i,i,97,i,i
Cc1ccc(Oc2ncc(CN3CC(C)OC(C)C3)s2)cc1 (centres undefined),i,i,i,52,i,i
Cc1ccc(C)c(/C=C/C(=O)c2ccccc(=O)c2O)c1,i,i,i,99.4,i,i
CNCc1c(OCc2ccc(F)cc2)ccc2ccccc12,i,i,i,63,i,i
O=C(N/N=C\c1ccco1)Nc1cccc(Cl)c1,i,i,i,63,i,i
CCOC(=O)c1cc(-c2ccccc2)sc1NC(=O)CN1C(=O)NC(CC)(c2ccccc2)C1=O (centres undefined),i,i,i,51,i,i
CN(CC(=O)Nc1ccc(F)cc1)C(=O)CN1C(=O)c2cccc([N+](=O)[O-])c2C1=O,nt,i,nt,nt,nt,nt
Fc1ccccc1Cc1noc(CN2CCN(Cc3ccc4c(c3)OCO4)CC2)n1,i,i,i,84,i,i
CCN(CC)CC#CCC(C)(c1ccccc1)c1ccccc1,i,i,i,94.4,i,i
CCCc1nnc(NC(=O)CCC(=O)Nc2ccc(Br)cc2)s1,nt,i,nt,nt,nt,nt
O=C(CN1CCN(C(=O)C2CCCO2)CC1)Nc1ccc(Cl)c(Cl)c1 (centres undefined),nt,i,nt,nt,nt,nt
CC1=CC(=O)c2ccccc2C1=O,i,i,60.6,i,i,i
O=C(Nc1ccc(NC(=S)NC(=O)c2ccccc2F)cc1)c1cccs1,i,i,i,96,i,i
O=C1CCC(C(=O)N2CCN(c3ccccc3)CC2)CN1CC1CCCCC1 (centres undefined),nt,i,nt,nt,nt,nt
Cc1ccc(C(=O)OC(C)C(=O)NC2CCCCC2C)cc1S(=O)(=O)N1CCCCC1 (centres undefined),nt,i,nt,nt,nt,nt
C[C@@H](NC(=O)[C@@H]1Cc2ccccc2CN1C(=O)OC(C)(C)C)C(=O)NCC1CCCO1 (some centres undefined),nt,i,nt,nt,nt,nt
Cn1c(=O)c(C(=O)CN2CCN(S(=O)(=O)c3ccccc3)CC2)c(N)n(Cc2ccccc2)c1=O,i,i,i,71,i,i
Cc1cccc(OCCCCCN2CCOCC2)c1,nt,i,nt,nt,nt,nt
CCOC(=O)C1=C(C)NC(C)=C(C(=O)OCC)C1C(=O)OCC(=O)N(C)C,nt,i,nt,nt,nt,nt
CN1C(=O)C2(c3ccccc31)N(C)CC(c1ccccn1)C21SC(=S)N(Cc2ccco2)C1=O (centres undefined),i,i,i,100,i,i
CON=C1C=C(C)C(=O)C(C)=C1C,nt,i,nt,nt,nt,nt
COc1ccc(C(c2c(O)ccc3ccccc23)N2CCOCC2)c(OC)c1 (centres undefined),i,i,i,60,i,i
Cc1ccc(NC(=S)NCc2ccco2)c(C)c1,nt,i,nt,nt,nt,nt
